# Source: ChEMBL document CHEMBL2311285, “3-Thiomorpholin-8-oxo-8H-acenaphtho [1,2-b] pyrrole-9-carbonitrile (S1) derivatives as pan-Bcl-2-inhibitors of Bcl-2, Bcl-xL and Mcl-1” (Bioorg Med Chem, 2013)
# Active and inactive are the calls of the source. No cut-off for these calls is given here.
# Columns and labels:
# [1] = target: T1, Apoptosis regulator Bcl-2 (Homo sapiens, UniProt P10415); experiment: Binding affinity to human Bcl-2 (unknown origin) by biotin-Bim displacement based ELISA
# [2] = target: T2, Induced myeloid leukemia cell differentiation protein Mcl-1 (Homo sapiens, UniProt Q07820); experiment: Binding affinity to cMcl-1 (residues 171 to 327) (unknown origin) by biotin-Bim displacement based ELISA
# T2 sequence (Q07820 whole entry, the tested form may be a part): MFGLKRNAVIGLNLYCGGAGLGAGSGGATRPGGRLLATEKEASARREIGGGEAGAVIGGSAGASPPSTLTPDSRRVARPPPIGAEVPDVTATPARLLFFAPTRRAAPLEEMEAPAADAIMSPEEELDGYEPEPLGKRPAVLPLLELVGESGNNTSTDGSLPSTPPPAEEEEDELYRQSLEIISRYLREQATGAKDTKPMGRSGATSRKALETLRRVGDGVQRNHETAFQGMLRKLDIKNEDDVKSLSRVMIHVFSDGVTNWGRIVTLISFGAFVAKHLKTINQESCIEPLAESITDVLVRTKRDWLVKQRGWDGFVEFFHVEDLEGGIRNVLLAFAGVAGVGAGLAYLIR
# In short: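 Competitive ELISA: biotin-Bim (residues 81-106) at 0.09 µg/mL in blocking buffer bound to streptavidin-coated wells for 1.5 h. Serial compound dilutions (from 10 mM DMSO stock) containing 0.01% Triton X-100 preincubated 1 h with 20 nM His-tagged protein in PBS, then transferred to wells for 2 h. Anti-His-HRP added for 1 h, then TMB for 30 min, stopped with H2SO4. Room temperature throughout.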
# Bcl-2-like protein 1 = Bcl-2-like protein 1 (Homo sapiens, UniProt Q07817); experiment: Binding affinity to N-terminal 8xHis tagged cBcl-XL (unknown origin) expressed in Escherichia coli BL21 (DE3) by ELISA
# Chain of Bcl-2-like protein 1 (Q07817 whole entry): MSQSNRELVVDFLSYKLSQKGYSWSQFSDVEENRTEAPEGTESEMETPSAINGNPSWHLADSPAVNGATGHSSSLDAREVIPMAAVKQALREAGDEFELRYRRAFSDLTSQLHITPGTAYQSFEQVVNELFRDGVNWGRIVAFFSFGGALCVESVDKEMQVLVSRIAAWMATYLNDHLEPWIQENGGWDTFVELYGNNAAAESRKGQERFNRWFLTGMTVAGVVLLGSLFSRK
# [3] = target: T1, Apoptosis regulator Bcl-2; experiment: Binding affinity to human Bcl-2 (unknown origin) by ITC assay
# [4] = target: T2, Induced myeloid leukemia cell differentiation protein Mcl-1; experiment: Binding affinity to cMcl-1 (residues 171 to 327) (unknown origin) by ITC assay
# In short: (§1)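 ITC at 25 °C in 20 mM Tris pH 8.0, 150 mM NaCl, 1% DMSO. For wild-type versus R263A comparison, 16 × 2.5 µL injections of 500 µM compound into 50 µM protein. Data were corrected against a buffer-only cell titrated with compound and fitted to a one-site model to give Kd.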
# [5] = Solubility in 1% DMSO/H2O; assay type: physicochemical
# [6] = target: Induced myeloid leukemia cell differentiation protein Mcl-1 (Homo sapiens, UniProt Q07820, R263A); experiment: Binding affinity to cMcl-1 R263A mutant (unknown origin) by ITC assay; assay type: single protein; in short: as §1
# Chain of Induced myeloid leukemia cell differentiation protein Mcl-1 (Homo sapiens, UniProt Q07820, R263A) (Q07820 whole entry R263A): as the sequence (Q07820 whole entry, the tested form may be a part) above, with R263A counted along it
# HL-60 = experiment: Induction of apoptosis in human HL60 cells assessed as cytochrome c release at 5 uM incubated for 12 hrs by Western blotting method; assay type: functional, cell-based
# In short: (§2)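 Cells treated 12 h with 5 µM compound, then lysed in digitonin lysis buffer. After centrifugation, the cytosolic supernatant (S-100) was probed for cytochrome c by western blot. A parallel harvest was used for Mcl-1/Bak and Bcl-2/Bax co-immunoprecipitation.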
# MCF7 = experiment: Induction of apoptosis in human MCF7 cells assessed as cytochrome c release at 5 uM incubated for 12 hrs in presence of Bax/Bak ShRNA by Western blotting method; assay type: functional, cell-based
# In short: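 Wild-type MCF-7 cells and Bax/Bak shRNA-transfected MCF-7 cells were treated with 5 µM compound. Cytochrome c was detected by western blot in the S-100 cytosolic fraction, obtained from digitonin lysis and centrifugation.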
# K562 = experiment: Induction of apoptosis in human K562 cells assessed as cytochrome c release at 5 uM incubated for 12 hrs by Western blotting method; assay type: functional, cell-based; in short: as §2
# T1 sequence (P10415 whole entry, the tested form may be a part): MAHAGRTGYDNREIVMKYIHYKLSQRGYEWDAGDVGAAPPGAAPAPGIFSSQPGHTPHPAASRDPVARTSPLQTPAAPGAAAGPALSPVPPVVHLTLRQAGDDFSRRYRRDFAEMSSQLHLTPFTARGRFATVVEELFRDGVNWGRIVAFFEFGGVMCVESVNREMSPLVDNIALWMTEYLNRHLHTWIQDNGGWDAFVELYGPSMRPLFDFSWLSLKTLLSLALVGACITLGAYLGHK
SMILES,IC50 [1] [nM],IC50 [2] [nM],IC50 (Bcl-2-like protein 1) [nM],Kd [3] [nM],Kd ([4]; read-out: pKd (converted)) [nM],solubility [5] [µg/mL],Kd ([4]; read-out: Kd) [nM],Kd [6] [nM],Activity (HL-60),Activity (MCF7),Activity (K562)
O=C1N=C2C(=C1NCc1ccccc1)c1ccc(N3CCSCC3)c3cccc2c13,> 10000,521,–,–,–,–,–,–,–,–,–
CCCOC(=O)C1=C2C(=NC1=O)c1cccc3c(N4CCSCC4)ccc2c13,2100,> 10000,–,–,–,–,–,–,–,–,–
CCCCCNC1=C2C(=NC1=O)c1cccc3c(N4CCSCC4)ccc2c13,–,37,–,–,–,–,–,–,–,–,–
CCCCCCNC1=C2C(=NC1=O)c1cccc3c(Sc4ccc(N)cc4)ccc2c13,80,30,71,79.4,29.5,–,–,–,–,–,–
O=C1N=C2C(=C1NCCCc1ccccc1)c1ccc(Sc3ccc(OO)cc3)c3cccc2c13,57,42,53,57.5,41.7,–,–,–,–,–,–
CC(C)NC1=C2C(=NC1=O)c1cccc3c(N4CCSCC4)ccc2c13,> 10000,2500,–,–,–,–,–,–,–,–,–
CCCCNC1=C2C(=NC1=O)c1cccc3c(Sc4ccc(N)cc4)ccc2c13,190,50,165,191,50.1,27,512,12800,Active,inactive,Active
CCCCNC1=C2C(=NC1=O)c1cccc3c(N4CCSCC4)ccc2c13,198,79,171,200,79.4,–,–,–,–,–,–
O=C1N=C2C(=C1NCCCCCc1ccccc1)c1ccc(N3CCSCC3)c3cccc2c13,1300,1100,–,–,–,–,–,–,–,–,–
O=C1N=C2C(=C1NCCCc1ccccc1)c1ccc(N3CCSCC3)c3cccc2c13,49,15,43,49,15.1,–,–,–,–,–,–
Cc1cc2c(C(C)C)c(O)c(O)c(C=O)c2c(O)c1-c1c(C)cc2c(C(C)C)c(O)c(O)c(C=O)c2c1O [GOSSYPOL],–,–,–,–,–,–,2320,–,–,Active,–
CC(C)c1ccc(Oc2ccc3c4c(cccc24)C2=NC(=O)C(C#N)=C23)cc1,739,321,650,759,324,–,–,–,–,–,–
CCCCNC1=C2C(=NC1=O)c1cccc3c(Oc4ccc(C(C)C)cc4)ccc2c13,322,141,283,324,141,–,–,–,–,–,–
CCOC(=O)C1=C2C(=NC1=O)c1cccc3c(N4CCSCC4)ccc2c13,2200,> 10000,–,–,–,–,–,–,–,–,–
N#CC1=C2C(=NC1=O)c1cccc3c(Sc4ccc(N)cc4)ccc2c13,331,90,291,331,91.2,–,–,–,–,–,–
N#CC1=C2C(=NC1=O)c1cccc3c(N4CCSCC4)ccc2c13,715,95,625,708,95.5,2,954,28700,–,–,–
CCCCCCNC1=C2C(=NC1=O)c1cccc3c(N4CCSCC4)ccc2c13,96,37,85,95.5,37.2,–,–,–,–,–,–
Nc1ccc(Sc2ccc3c4c(cccc24)C2=NC(=O)C(NCCCc4ccccc4)=C23)cc1,20,10,18,20,10,18,105,2340,Active,inactive,Active
COc1ccc(Sc2ccc3c4c(cccc24)C2=NC(=O)C(C#N)=C23)cc1,945,388,833,955,389,–,–,–,–,–,–
CCCCNC1=C2C(=NC1=O)c1cccc3c(Sc4ccc(OC)cc4)ccc2c13,356,150,315,355,151,–,–,–,–,–,–
CCCCCCNC1=C2C(=NC1=O)c1cccc3c(Oc4ccc(C(C)C)cc4)ccc2c13,184,75,162,182,79.4,–,802,19200,–,–,–
CC(C)c1ccc(Oc2ccc3c4c(cccc24)C2=NC(=O)C(NCCCc4ccccc4)=C23)cc1,42,39,37,41.7,38.9,–,–,–,–,–,–
CCCCCCNC1=C2C(=NC1=O)c1cccc3c(Sc4ccc(OC)cc4)ccc2c13,206,78,181,204,77.6,–,–,–,–,–,–
